In brackets after ≈: the same amount, converted by molar mass.
How the values were obtained:
[1] = Solubility in octanol; type: physicochemical
Procedure, shortened: (§1)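 Solubility of each compound measured in sterile water for injection, 0.9% saline, 5% dextrose in water, ethanol and octanol; values in mg/mL from duplicate determinations per solvent, individual values varying <5%.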

[2] = Half life in Sprague-Dawley rat at 2 mg, po; type: ADME, organism-based; conditions: in vivo
Procedure, shortened: (§2)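 Pharmacokinetics after one oral dose in male Sprague-Dawley rats (1 mg/kg, or 2 mg dose), beagle dogs and cynomolgus monkeys (1 mg/kg). Bioavailability, half-life, clearance and volume of distribution reported as mean ± variation.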

Adenosine receptor A1 [3] = biological target: T1, Adenosine receptor A1 (Homo sapiens, UniProt P30542); assay: Displacement of [125I]ABA from human adenosine A1 receptor expressed in CHOK1 cells; type: cell-based, CHO-K1
T1 sequence (P30542 whole entry): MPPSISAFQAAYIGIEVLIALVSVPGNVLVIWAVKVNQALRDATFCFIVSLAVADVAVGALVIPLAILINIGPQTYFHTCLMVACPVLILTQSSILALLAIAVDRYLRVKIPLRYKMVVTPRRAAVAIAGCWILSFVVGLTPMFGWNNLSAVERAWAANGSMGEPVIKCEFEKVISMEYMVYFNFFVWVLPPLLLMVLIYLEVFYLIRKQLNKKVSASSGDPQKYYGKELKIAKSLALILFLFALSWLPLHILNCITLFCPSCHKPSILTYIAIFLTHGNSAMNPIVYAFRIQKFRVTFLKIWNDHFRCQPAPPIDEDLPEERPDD
Procedure, shortened: (§3)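 Membranes from stably transfected CHO-K1 (hA1) or HEK (hA2A, hA2B, hA3) cells, 2 h at room temperature in 50 mM HEPES pH 7.4, 1 mM EDTA, 5 mM MgCl2, 1 U/mL adenosine deaminase. 5% DMSO final except hA3. Full curves 10^-11–10^-5 M, seven concentrations, four determinations each. Filtration, γ-counting, Ki derived.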

Rattus norvegicus [4] = assay: Volume of distribution in Sprague-Dawley rat at 2 mg, po; type: ADME, organism-based; conditions: in vivo; procedure, shortened: as §2
[5] = Solubility in 0.9% saline; type: physicochemical; procedure, shortened: as §1
[6] = biological target: T2, Adenosine receptor A2b (Homo sapiens) (UniProt P29275); assay: Displacement of [125I]3-(4-aminobenzyl)-8-phenyloxyacetate-1-propyl-xanthine from human adenosine A2B receptor expressed in HEK cells relative to control; type: cell-based; parameters: concentration or dose not given beside the values; conditions: HEK293
T2 sequence (whole entry): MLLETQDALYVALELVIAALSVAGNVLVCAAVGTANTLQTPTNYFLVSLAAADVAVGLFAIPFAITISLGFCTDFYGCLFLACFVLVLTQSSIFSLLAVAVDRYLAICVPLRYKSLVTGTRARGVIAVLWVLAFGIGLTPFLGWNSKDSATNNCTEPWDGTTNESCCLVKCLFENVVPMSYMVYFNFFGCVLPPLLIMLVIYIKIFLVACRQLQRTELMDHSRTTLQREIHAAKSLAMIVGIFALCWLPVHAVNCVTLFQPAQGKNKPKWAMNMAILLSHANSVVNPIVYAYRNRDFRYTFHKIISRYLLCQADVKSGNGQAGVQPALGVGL
Procedure, shortened: (§4)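 Single-point screen at 1 µM antagonist, run in duplicate, on transfected-cell membranes: CHO-K1 (hA1), HEK (hA2A, hA2B, hA3). 2 h at room temperature in 50 mM HEPES pH 7.4, 1 mM EDTA, 5 mM MgCl2, 1 U/mL adenosine deaminase; 5% DMSO except hA3. Nonspecific binding with 50 µM XAC, or 10 µM BW-1433 for hA3. Result is % radioligand bound relative to control.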

[7] = Oral bioavailability in Sprague-Dawley rat at 2 mg, po; type: ADME, organism-based; conditions: in vivo; procedure, shortened: as §2
Adenosine receptor A1 [8] = biological target: T3, Adenosine receptor A1 (Rattus norvegicus, UniProt P25099); assay: Displacement of [3H]CPX from rat brain cortex adenosine A1 receptor
T3 sequence (P25099 whole entry): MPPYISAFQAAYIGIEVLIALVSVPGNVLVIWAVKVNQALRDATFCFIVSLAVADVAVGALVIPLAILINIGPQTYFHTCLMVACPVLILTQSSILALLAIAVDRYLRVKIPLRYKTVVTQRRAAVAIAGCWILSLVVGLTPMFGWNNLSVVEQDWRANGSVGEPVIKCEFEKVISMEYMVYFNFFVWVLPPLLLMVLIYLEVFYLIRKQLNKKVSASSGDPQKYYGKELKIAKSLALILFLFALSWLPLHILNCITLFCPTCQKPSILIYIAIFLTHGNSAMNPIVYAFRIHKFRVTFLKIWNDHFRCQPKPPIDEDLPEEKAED
Procedure, shortened: (§5)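 Crude membranes (10-20 µg protein) from rat brain cortex (A1, 2 nM 3H-CPX) or striatum (A2A, 0.5-1.2 nM 3H-ZM241385) incubated 90 min at room temperature in 50 mM Tris-HCl pH 7.4 with 2 U/mL adenosine deaminase. Stopped with ice-cold buffer, then vacuum filtration and scintillation counting. Ki from concentration-response displacement.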

Adenosine receptor A2a [9] = biological target: Adenosine receptor A2a (Homo sapiens, UniProt P29274); assay: Displacement of [125I]ZM-241385 from human adenosine A2A receptor expressed in HEK cells; type: cell-based, HEK293; procedure, shortened: as §3
Sequence of Adenosine receptor A2a (Homo sapiens, UniProt P29274) (P29274 whole entry): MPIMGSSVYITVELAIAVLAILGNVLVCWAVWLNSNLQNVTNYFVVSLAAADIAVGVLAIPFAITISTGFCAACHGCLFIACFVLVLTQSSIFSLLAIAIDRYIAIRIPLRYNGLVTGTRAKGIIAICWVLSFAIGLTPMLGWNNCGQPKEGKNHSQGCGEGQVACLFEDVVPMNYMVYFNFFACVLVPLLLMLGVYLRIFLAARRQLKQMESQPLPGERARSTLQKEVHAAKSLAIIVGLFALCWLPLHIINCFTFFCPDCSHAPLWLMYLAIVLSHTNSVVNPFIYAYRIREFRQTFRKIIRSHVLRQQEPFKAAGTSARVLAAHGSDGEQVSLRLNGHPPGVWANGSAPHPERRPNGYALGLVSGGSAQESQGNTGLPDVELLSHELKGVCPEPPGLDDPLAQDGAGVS

[10] = Aqueous solubility of the compound; type: physicochemical; conditions: water; procedure, shortened: as §1
[11] = biological target: T4, Adenosine receptor A3 (Homo sapiens) (UniProt P0DMS8); assay: Displacement of [125I]ABA from human adenosine A3 receptor expressed in HEK cells relative to control; type: cell-based; parameters: concentration or dose not given beside the values; conditions: HEK293; procedure, shortened: as §4
T4 sequence (whole entry): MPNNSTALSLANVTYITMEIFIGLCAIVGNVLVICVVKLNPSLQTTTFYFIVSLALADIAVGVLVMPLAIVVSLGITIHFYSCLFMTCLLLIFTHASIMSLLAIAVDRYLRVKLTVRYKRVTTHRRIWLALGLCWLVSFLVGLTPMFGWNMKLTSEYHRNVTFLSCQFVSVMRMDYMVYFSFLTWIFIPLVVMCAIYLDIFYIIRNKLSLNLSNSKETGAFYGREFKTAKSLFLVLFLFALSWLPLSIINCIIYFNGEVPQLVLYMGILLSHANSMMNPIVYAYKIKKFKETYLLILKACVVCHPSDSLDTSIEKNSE

[12] = Clearance in Sprague-Dawley rat at 2 mg, po; type: ADME, organism-based; conditions: in vivo; procedure, shortened: as §2
[13] = biological target: Adenosine receptors; A1 & A2a (Homo sapiens) (UniProt P30542+P29274); assay: Selectivity for human adenosine A1 receptor over human adenosine A2A receptor; type: protein assay
[14] = Solubility in ethanol; type: physicochemical; procedure, shortened: as §1
[15] = Solubility in 5% dextrose in water; type: physicochemical; procedure, shortened: as §1
[16] = Oral bioavailability in Sprague-Dawley rat at 1 mg/kg, po; type: ADME, organism-based; conditions: in vivo; procedure, shortened: as §2
[17] = Clearance in Sprague-Dawley rat at 1 mg/kg, po; type: ADME, organism-based; parameters: dose 1 mg/kg, route oral; conditions: in vivo; procedure, shortened: as §2
[18] = biological target: Adenosine receptor A2a (Rattus norvegicus) (UniProt P30543); assay: Displacement of [3H]ZM241385 from rat brain striatum adenosine A2A receptor relative to control
Sequence of Adenosine receptor A2a (Rattus norvegicus) (P30543 whole entry): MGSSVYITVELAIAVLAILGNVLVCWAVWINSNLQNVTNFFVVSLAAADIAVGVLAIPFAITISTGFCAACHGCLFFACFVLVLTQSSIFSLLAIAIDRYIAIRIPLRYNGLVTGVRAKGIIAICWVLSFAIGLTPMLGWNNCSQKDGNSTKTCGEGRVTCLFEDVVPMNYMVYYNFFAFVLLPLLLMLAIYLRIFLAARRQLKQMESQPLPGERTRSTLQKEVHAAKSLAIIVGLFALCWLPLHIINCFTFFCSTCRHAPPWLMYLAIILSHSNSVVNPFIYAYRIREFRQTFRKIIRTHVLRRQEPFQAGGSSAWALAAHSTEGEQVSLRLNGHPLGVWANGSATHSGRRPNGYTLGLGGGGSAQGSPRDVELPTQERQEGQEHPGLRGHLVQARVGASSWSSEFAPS

[19] = Half life in Sprague-Dawley rat at 1 mg/kg, po; type: ADME, organism-based; parameters: dose 1 mg/kg, route oral; conditions: in vivo; procedure, shortened: as §2
Adenosine receptor A2b = biological target: T5, Adenosine receptor A2b (Homo sapiens, UniProt P29275); assay: Displacement of [125I]3-(4-aminobenzyl)-8-phenyloxyacetate-1-propyl-xanthine from human adenosine A2B receptor expressed in HEK cells; type: cell-based, HEK293; procedure, shortened: as §3
T5 sequence (P29275 whole entry): T2 sequence (whole entry)

Cynomolgus monkey = assay: Volume of distribution in cynomolgus monkey at 1 mg/kg, po; type: ADME, organism-based, Macaca fascicularis; parameters: dose 1 mg/kg, route oral; conditions: in vivo; procedure, shortened: as §2
[20] = Half life in cynomolgus monkey at 1 mg/kg, po; type: ADME, organism-based, Macaca fascicularis; parameters: dose 1 mg/kg, route oral; conditions: in vivo; procedure, shortened: as §2
Rattus norvegicus [21] = assay: Diuretic effect in orally dosed rat; type: ADME, organism-based; conditions: Urine, po
Procedure, shortened: (§6)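 Male Sprague-Dawley rats in metabolic cages dosed by gavage in 0.5% CMC suspension, 0.001-3 mg/kg (n=3-5 per group; vehicle n=3). Urine collected 4 h, volume measured gravimetrically, Na and K by flame photometry. Urine flow and UNaV expressed per hour, averaged over 4 h.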

[22] = Half life in Beagle dog at 1 mg/kg, po; type: ADME, organism-based, Canis lupus familiaris; parameters: dose 1 mg/kg, route oral; conditions: in vivo; procedure, shortened: as §2
Rattus norvegicus [23] = species on record: Rattus norvegicus; assay: Reversal of CPA inhibition of isoproterenol-stimulated rat atria; type: functional, organism-based; conditions: Cardiac atrium
Procedure, shortened: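 Isolated rat atria in Krebs buffer at 37 °C gassed with 95% O2/5% CO2, pH 7.4, stimulated with 30 nM isoproterenol. EC50 taken at 50% restoration, 5 atria per dose group.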

[24] = Clearance in cynomolgus monkey at 1 mg/kg, po; type: ADME, organism-based, Macaca fascicularis; parameters: dose 1 mg/kg, route oral; conditions: in vivo; procedure, shortened: as §2
[25] = Oral bioavailability in cynomolgus monkey at 1 mg/kg, po; type: ADME, organism-based, Macaca fascicularis; conditions: in vivo; procedure, shortened: as §2
[26] = Oral bioavailability in Beagle dog at 1 mg/kg, po; type: ADME, organism-based, Canis lupus familiaris; conditions: in vivo; procedure, shortened: as §2
Rattus norvegicus [27] = assay: Volume of distribution in Sprague-Dawley rat at 1 mg/kg, po; type: ADME, organism-based; parameters: dose 1 mg/kg, route oral; conditions: in vivo; procedure, shortened: as §2
[28] = Clearance in Beagle dog at 1 mg/kg, po; type: ADME, organism-based, Canis lupus familiaris; parameters: dose 1 mg/kg, route oral; conditions: in vivo; procedure, shortened: as §2
Adenosine receptor A3 = biological target: T6, Adenosine receptor A3 (Homo sapiens, UniProt P0DMS8); assay: Displacement of [125I]ABA from human adenosine A3 receptor expressed in HEK cells; type: cell-based, HEK293
T6 sequence (P0DMS8 whole entry): T4 sequence (whole entry)
Procedure, shortened: as §3, with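 “hA3. Radioligands: 0.3 nM (hA1) or 0.6 nM (hA3) 125I-ABA, 0.7 nM 125I-ZM241385, 0.5 nM A2B ligand.” for “hA3.”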

Rattus norvegicus [29] = assay: Natriuretic effect in orally dosed rat; type: ADME, organism-based; conditions: po; procedure, shortened: as §6
Adenosine receptor A2a [30] = biological target: Adenosine receptor A2a (Rattus norvegicus, UniProt P30543); assay: Displacement of [3H]ZM-241385 from rat brain striatum adenosine A2A receptor; procedure, shortened: as §5
Sequence of Adenosine receptor A2a (Rattus norvegicus, UniProt P30543) (P30543 whole entry): as above

Canis familiaris = assay: Volume of distribution in Beagle dog at 1 mg/kg, po; type: ADME, organism-based, Canis lupus familiaris; parameters: dose 1 mg/kg, route oral; conditions: in vivo; procedure, shortened: as §2

Ki (Adenosine receptor A1 [3])	solubility [5]	Ki (Adenosine receptor A1 [8])	Ki (Adenosine receptor A2a [9])	solubility [10]	Activity [11]	solubility [15]	bioavailability [16]	CL/F [17]	half-life [19]	Ki (Adenosine receptor A2b)	SMILES	other results
33 nM	29.8 mg/mL (≈ 76.7 mM)	7.8 nM	1.07 µM	18.1 mg/mL (≈ 46.6 mM)	100%	63 mg/mL (≈ 162 mM)					CCCn1c(=O)c2nc([C@]34CC[C@](C(=O)O)(CC3)CC4)[nH]c2n(CCC)c1=O	solubility [1]: 60 mg/mL (≈ 154 mM); half-life [2]: 128 min; Vdss (Rattus norvegicus [4]): 0.57 L/kg; Activity [6]: 48%; bioavailability [7]: 97%; CL/F [12]: 2.26 mL/min/kg; Ratio Ki [13]: 32; solubility [14]: 51 mg/mL (≈ 131 mM)
29 nM		4 nM		0.5 mg/mL (≈ 1.16 mM)	26%		48%	7.1 mL/min/kg	122 min	127 nM	CCCn1c(=O)c2nc([C@]34CC[C@](CCCC(=O)O)(CC3)CC4)[nH]c2n(CCC)c1=O	Activity [18]: 50%
	25.4 mg/mL (≈ 61 mM)	1.3 nM	6.41 µM	24.4 mg/mL (≈ 58.6 mM)		12.4 mg/mL (≈ 29.8 mM)	99%	1.56 mL/min/kg	188 min	90 nM	CCCn1c(=O)c2[nH]c([C@]34CC[C@](CCC(=O)O)(CC3)CC4)nc2n(CCC)c1=O	Vdss (Cynomolgus monkey): 4.25 L/kg; half-life [20]: 666 min; ED50 (Rattus norvegicus [21]): 0.015 mg/kg; half-life [22]: 384 min; EC50 (Rattus norvegicus [23]): 16.1 nM; Kb (Rattus norvegicus [23]; read-out: pA2 (converted)): 0.158 nM; CL/F [24]: 5.82 mL/min/kg; bioavailability [25]: 94%; bioavailability [26]: 78%; Vdss (Rattus norvegicus [27]): 0.32 L/kg; CL/F [28]: 11.8 mL/min/kg; Ki (Adenosine receptor A3): > 10 µM; ED50 (Rattus norvegicus [29]): 0.015 mg/kg; Ki (Adenosine receptor A2a [30]): 2440 nM; Vdss (Canis familiaris): 2.64 L/kg

Reference: ChEMBL document CHEMBL1137359, “Potent and orally bioavailable 8-bicyclo[2.2.2]octylxanthines as adenosine A1 receptor antagonists” (J Med Chem, 2006)
